Source: ChEMBL document CHEMBL4145574, “Inhibition of Breast Cancer Cell Migration by Cyclotides Isolated from Pombalia calceolaria” (J Nat Prod, 2018)
pIC50: −log10 of the molar value. Where a SMILES comes first, the peptide text is derived from it. Bridges are numbered along the chain shown (N, C = ends).

What was measured:
MDA-MB-231 [1] = assay: Cytotoxicity against human MDA-MB-231 cells assessed as cell death after 24 hrs by MTS assay; type: functional, cell-based; conditions: MDA-MB-231, 24 h
How it was run: (§1)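 MDA-MB-231 cells in DMEM with 10% FBS at 37 °C, 5% CO2, seeded at 4 × 10^3 cells/well. After 24 h, seven concentrations (20−0.03 μM) were added in triplicate, with doxorubicin as control. After 24 h exposure, MTS was added for 4 h at 37 °C and absorbance read at 490 nm. Viability is relative to control wells; IC50 is from nonlinear regression. At least two independent experiments.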

MDA-MB-231 [2] = assay: Cytotoxicity against human MDA-MB-231 cells assessed as cell death at 20 uM after 24 hrs by MTS assay relative to control; type: functional; how it was run: as §1
MDA-MB-231 [3] = assay: Inhibition of cell migration in human MDA-MB-231 cells at 2 uM incubated for […] by scratch wound healing assay relative to control; type: functional
How it was run: (§2)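 MDA-MB-231 cells were seeded at 1 × 10^5 cells/well and grown to a confluent monolayer, then scratched with a pipet tip. Debris was rinsed with FBS-free medium. Cells were incubated 22 h at 37 °C in 10% FBS medium with compound (10, 5, 2, 1 μM), with colchicine as positive control. Wound areas were imaged at 0 and 22 h and measured. Two independent experiments in triplicate, reported as mean ± SD.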

MDA-MB-231 [4] = assay: Inhibition of cell migration in human MDA-MB-231 cells at 5 uM incubated for […] by scratch wound healing assay relative to control; type: functional; how it was run: as §2
MDA-MB-231 [5] = assay: Inhibition of cell migration in human MDA-MB-231 cells at 1 uM incubated for 22 hrs by scratch wound healing assay relative to control; conditions: MDA-MB-231, 22 h
MDA-MB-231 [6] = assay: Cytotoxicity against human MDA-MB-231 cells assessed as cell detachment at 2 to 5 uM; type: cell-based; conditions: mda-mb-231, 5 µM
How it was run: (§3)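 Toxicity was judged visually during the wound-healing assay. MDA-MB-231 monolayers were scratched, then incubated 22 h at 37 °C in medium with 10% FBS and compound at 10, 5, 2 or 1 μM. Cells were scored for detachment and for morphological change (volume reduction, membrane disintegration).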

MDA-MB-231 [7] = assay: Cytotoxicity against human MDA-MB-231 cells assessed as reduction in cell volume at 2 to 5 uM; type: cell-based; conditions: mda-mb-231, 5 µM; how it was run: as §3
MDA-MB-231 [8] = assay: Cytotoxicity against human MDA-MB-231 cells assessed as membrane disintegration at 2 to 5 uM; type: cell-based; conditions: mda-mb-231, 5 µM; how it was run: as §3
MDA-MB-231 [9] = assay: Cytotoxicity against human MDA-MB-231 cells assessed as cell detachment at 10 uM; type: cell-based; conditions: mda-mb-231, 10 µM; how it was run: as §3
MDA-MB-231 [10] = assay: Cytotoxicity against human MDA-MB-231 cells assessed as reduction in cell volume at 10 uM; type: cell-based; conditions: mda-mb-231, 10 µM; how it was run: as §3
MDA-MB-231 [11] = assay: Cytotoxicity against human MDA-MB-231 cells assessed as membrane disintegration at 10 uM; type: cell-based; conditions: mda-mb-231, 10 µM; how it was run: as §3
MDA-MB-231 [12] = assay: Inhibition of cell migration in human MDA-MB-231 cells at 10 uM […] by scratch wound healing assay relative to control; type: functional; conditions: MDA-MB-231, 22 h, in the assay text read “22 hrs” for “24 hrs”
How it was run: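 MDA-MB-231 cells in DMEM + 10% FBS, 37 °C, 5% CO2; 1 × 10^5 cells/well grown to confluence, monolayer scratched with pipet tip, debris rinsed with FBS-free medium. Incubated 22 h at 37 °C in 10% FBS medium with compound (10, 5, 2, 1 μM). Wound areas imaged at 0 and 22 h and measured; cell toxicity judged visually. Colchicine positive control. Two independent experiments in triplicate, mean ± SD.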

| SMILES | pIC50 (MDA-MB-231 [1]) | Activity (MDA-MB-231 [2]) [%] | inhibition at 1 µM (MDA-MB-231 [5]) [%] | Activity (MDA-MB-231 [9]) | Activity (MDA-MB-231 [10]) | Activity (MDA-MB-231 [11]) | other results |
| --- | --- | --- | --- | --- | --- | --- | --- |
| COc1cccc2c1C(=O)c1c(O)c3c(c(O)c1C2=O)C[C@@](O)(C(=O)CO)C[C@@H]3O[C@H]1C[C@H](N)[C@H](O)[C@H](C)O1 [DOXORUBICIN] | 6.05 | – | – | – | – | – | – |
| CC[C@H](C)[C@@H]1NC(=O)[C@H](C)NC(=O)[C@H](CO)NC(=O)[C@H](CO)NC(=O)[C@H]([C@@H](C)CC)NC(=O)[C@@H]2CSSC[C@@H]3NC(=O)[C@H](C(C)C)NC(=O)[C@H](CCCN)NC(=O)[C@H](CC(N)=O)NC(=O)[C@H](CCCN)NC(=O)[C@@H]4CSSC[C@H](NC(=O)[C@H](CO)NC(=O)[C@H](CCC(=O)O)NC(=O)CNC(=O)[C@H](CSSC[C@H](NC(=O)CNC1=O)C(=O)N[C@@H](CO)C(=O)N4)NC(=O)[C@@H]1CCCN1C(=O)[C@H]([C@@H](C)CC)NC(=O)CNC[C@@H](C(N)=O)NC(=O)[C@H](CCCN)NC(=O)[C@H](Cc1ccc(O)cc1)NC3=O)C(=O)N[C@@H](C(C)C)C(=O)N[C@@H](Cc1c[nH]c3ccccc13)C(=O)N[C@@H]([C@@H](C)CC)C(=O)N1CCC[C@H]1C(=O)N2 [listing 1 of 2 here] | – | >80 | 15 | – | – | – | inhibition at 2 µM (MDA-MB-231 [3]): 50%; inhibition at 5 µM (MDA-MB-231 [4]): 60% |
| CC[C@H](C)[C@@H]1NC(=O)[C@H](C)NC(=O)[C@H]([C@@H](C)O)NC(=O)[C@H]([C@@H](C)CC)NC(=O)[C@H]([C@@H](C)O)NC(=O)[C@@H]2CSSC[C@@H]3NC(=O)[C@H](C(C)C)NC(=O)[C@H](CCCNC(=N)N)NC(=O)[C@H](CC(=O)O)NC(=O)[C@H](CCCNC(=N)N)NC(=O)[C@@H]4CSSC[C@H](NC(=O)[C@H](CO)NC(=O)[C@H](CCC(=O)O)NC(=O)[C@H](C)NC(=O)[C@H](CSSC[C@H](NC(=O)CNC(=O)[C@H](CC(C)C)NC1=O)C(=O)N[C@@H](CO)C(=O)N4)NC(=O)[C@@H]1CCCN1C(=O)[C@H](CC(C)C)NC(=O)CNC(=O)[C@H](CC(=O)O)NC(=O)[C@H](Cc1ccc(O)cc1)NC3=O)C(=O)N[C@@H](C(C)C)C(=O)N[C@@H](Cc1ccccc1)C(=O)N[C@@H]([C@@H](C)CC)C(=O)N1CCC[C@H]1C(=O)N2 (cyclo(AESCVFIPCTITAILGCSCRDRVCYDGLPC); disulfide 4-19, 9-24, 17-30) [listing 1 of 2 here] | 5.74 | – | – | Toxic | Toxic | Toxic | Activity (MDA-MB-231 [6]): Toxic; Activity (MDA-MB-231 [7]): Toxic; Activity (MDA-MB-231 [8]): Toxic |
| CC[C@H](C)[C@@H]1NC(=O)[C@H](C)NC(=O)[C@H]([C@@H](C)O)NC(=O)[C@H](C(C)C)NC(=O)[C@@H]2CSSC[C@@H]3NC(=O)[C@H](C(C)C)NC(=O)[C@H](CCCNC(=N)N)NC(=O)[C@H](CC(=O)O)NC(=O)[C@H](CCCN)NC(=O)[C@@H]4CSSC[C@H](NC(=O)[C@H](CO)NC(=O)[C@H](CCC(=O)O)NC(=O)[C@H](C)NC(=O)[C@H](CSSC[C@H](NC(=O)CNC(=O)[C@H](CC(C)C)NC1=O)C(=O)N[C@@H](CO)C(=O)N4)NC(=O)[C@@H]1CCCN1C(=O)[C@H]([C@@H](C)CC)NC(=O)CNC(=O)[C@H](CC(N)=O)NC(=O)[C@H](Cc1ccc(O)cc1)NC3=O)C(=O)N[C@@H](C(C)C)C(=O)N[C@@H](Cc1ccccc1)C(=O)N[C@@H]([C@@H](C)CC)C(=O)N1CCC[C@H]1C(=O)N2 [listing 1 of 2 here] | – | >80 | 0 | – | – | – | – |
| CC[C@H](C)[C@@H]1NC(=O)[C@H](C)NC(=O)[C@H]([C@@H](C)O)NC(=O)[C@H]([C@@H](C)CC)NC(=O)[C@H]([C@@H](C)O)NC(=O)[C@@H]2CSSC[C@@H]3NC(=O)[C@H](C(C)C)NC(=O)[C@H](CCCNC(=N)N)NC(=O)[C@H](CC(=O)O)NC(=O)[C@H](CCCNC(=N)N)NC(=O)[C@@H]4CSSC[C@H](NC(=O)[C@H](CO)NC(=O)[C@H](CCC(=O)O)NC(=O)[C@H](C)NC(=O)[C@H](CSSC[C@H](NC(=O)CNC(=O)[C@H](CC(C)C)NC1=O)C(=O)N[C@@H](CO)C(=O)N4)NC(=O)[C@@H]1CCCN1C(=O)[C@H](CC(C)C)NC(=O)CNC(=O)[C@H](CC(=O)O)NC(=O)[C@H](Cc1ccc(O)cc1)NC3=O)C(=O)N[C@@H](C(C)C)C(=O)N[C@@H](Cc1ccccc1)C(=O)N[C@@H]([C@@H](C)CC)C(=O)N1CCC[C@H]1C(=O)N2 (cyclo(AESCVFIPCTITAILGCSCRDRVCYDGLPC); disulfide 4-19, 9-24, 17-30) [listing 2 of 2 here] | – | >80 | 0 | – | – | – | – |
| COc1cc2c(c(OC)c1OC)-c1ccc(OC)c(=O)cc1[C@@H](NC(C)=O)CC2 [COLCHICINE] | – | – | 75 | – | – | – | inhibition at 10 µM (MDA-MB-231 [12]): 85% |
| CC[C@H](C)[C@@H]1NC(=O)[C@H](C)NC(=O)[C@H]([C@@H](C)O)NC(=O)[C@H](C(C)C)NC(=O)[C@@H]2CSSC[C@@H]3NC(=O)[C@H](C(C)C)NC(=O)[C@H](CCCNC(=N)N)NC(=O)[C@H](CC(=O)O)NC(=O)[C@H](CCCN)NC(=O)[C@@H]4CSSC[C@H](NC(=O)[C@H](CO)NC(=O)[C@H](CCC(=O)O)NC(=O)[C@H](C)NC(=O)[C@H](CSSC[C@H](NC(=O)CNC(=O)[C@H](CC(C)C)NC1=O)C(=O)N[C@@H](CO)C(=O)N4)NC(=O)[C@@H]1CCCN1C(=O)[C@H]([C@@H](C)CC)NC(=O)CNC(=O)[C@H](CC(N)=O)NC(=O)[C@H](Cc1ccc(O)cc1)NC3=O)C(=O)N[C@@H](C(C)C)C(=O)N[C@@H](Cc1ccccc1)C(=O)N[C@@H]([C@@H](C)CC)C(=O)N1CCC[C@H]1C(=O)N2 [listing 2 of 2 here] | 5.57 | – | – | Toxic | Toxic | Toxic | Activity (MDA-MB-231 [6]): Toxic; Activity (MDA-MB-231 [7]): Toxic; Activity (MDA-MB-231 [8]): Toxic |
| CC[C@H](C)[C@@H]1NC(=O)[C@H](C)NC(=O)[C@H](CO)NC(=O)[C@H](CO)NC(=O)[C@H]([C@@H](C)CC)NC(=O)[C@@H]2CSSC[C@@H]3NC(=O)[C@H](C(C)C)NC(=O)[C@H](CCCN)NC(=O)[C@H](CC(N)=O)NC(=O)[C@H](CCCN)NC(=O)[C@@H]4CSSC[C@H](NC(=O)[C@H](CO)NC(=O)[C@H](CCC(=O)O)NC(=O)CNC(=O)[C@H](CSSC[C@H](NC(=O)CNC1=O)C(=O)N[C@@H](CO)C(=O)N4)NC(=O)[C@@H]1CCCN1C(=O)[C@H]([C@@H](C)CC)NC(=O)CNC[C@@H](C(N)=O)NC(=O)[C@H](CCCN)NC(=O)[C@H](Cc1ccc(O)cc1)NC3=O)C(=O)N[C@@H](C(C)C)C(=O)N[C@@H](Cc1c[nH]c3ccccc13)C(=O)N[C@@H]([C@@H](C)CC)C(=O)N1CCC[C@H]1C(=O)N2 [listing 2 of 2 here] | 5.01 | – | – | Toxic | Toxic | Toxic | – |
